Source: ChEMBL document CHEMBL3797149, “1-Sulfonyl-6-Piperazinyl-7-Azaindoles as potent and pseudo-selective 5-HT6 receptor antagonists” (Bioorg Med Chem Lett, 2016)
≈ marks a conversion by molar mass, not a printed value.

Tests used:
[1] = biological target: 5-hydroxytryptamine receptor 6 (Homo sapiens, UniProt P50406); assay: Displacement of [3H]LSD from human 5HT6 receptor in HEK293 cell membrane incubated for 1 hr by scintillation counting method; assay type: cell membranes
Summary of the method: (§1)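 Competition binding: [3H]-LSD displacement for 5-HT6 and [3H]-NMSP displacement for D2. Eight compound concentrations, 5 × 10^-6 to 5 × 10^-13 M, each tested in triplicate. Affinity is reported as Ki.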

[2] = Intrinsic clearance in mouse liver microsomes at 1 uM by UPLC-MS analysis in presence of NADPH and UDPGA; assay type: ADME; settings: read-out: CLH
[3] = Kinetic solubility in sorensen buffer at pH 7.4 incubated for 1 hr by UV-Visible spectrophotometry; assay type: physicochemical; settings: read-out: Kinetic_solubility
Brain [4] = assay: Tmax in CD1 mouse brain at 3 mg/kg, po as single dose by LC-MS/MS analysis; assay type: ADME, organism-based; settings: in vivo, BLD = below limit of detection
[5] = Passive permeability of compound after 4 hrs by sink-PAMPA assay; assay type: ADME; settings: read-out: permeability
[6] = AUClast in CD1 mouse plasma at 3 mg/kg, sc after 0.083 to 6 hrs by LC-MS/MS analysis; assay type: ADME, organism-based; design: time lower 0.083 hr, dose 3 mg/kg, time upper 6 hr, route subcutaneous
[7] = Tmax in CD1 mouse brain at 10 mg/kg, sc by LC-MS/MS analysis; assay type: ADME, organism-based
[8] = AUClast in CD1 mouse plasma at 3 mg/kg, po as single dose after 0.083 to 6 hrs by LC-MS/MS analysis; assay type: ADME, organism-based; design: dose 3 mg/kg, time upper 6 hr, time lower 0.083 hr, route oral
[9] = Tmax in CD1 mouse plasma at 10 mg/kg, sc by LC-MS/MS analysis; assay type: ADME, organism-based
[10] = AUClast in CD1 mouse brain at 3 mg/kg, sc after 6 hrs by LC-MS/MS analysis; assay type: ADME, organism-based; design: time < 6 hr, dose 3 mg/kg, route subcutaneous
[11] = Cmax in CD1 mouse brain at 3 mg/kg, sc after 6 hrs by LC-MS/MS analysis; assay type: ADME, organism-based; design: dose 3 mg/kg, route subcutaneous
[12] = Cmax in CD1 mouse liver at 10 mg/kg, sc after 6 hrs by LC-MS/MS analysis; assay type: ADME, organism-based; design: dose 10 mg/kg, route subcutaneous
[13] = Tmax in CD1 mouse liver at 10 mg/kg, po as single dose by LC-MS/MS analysis; assay type: ADME, organism-based
[14] = AUClast in CD1 mouse brain at 10 mg/kg, sc after 6 hrs by LC-MS/MS analysis; assay type: ADME, organism-based; design: dose 10 mg/kg, time < 6 hr, route subcutaneous
[15] = Ratio of drug level in brain to plasma in CD1 mouse at 10 mg/kg, po as single dose by LC-MS/MS analysis; assay type: ADME, organism-based; settings: read-out: BPR
[16] = AUClast in CD1 mouse liver at 3 mg/kg, sc after 6 hrs by LC-MS/MS analysis; assay type: ADME, organism-based; design: time < 6 hr, dose 3 mg/kg, route subcutaneous
[17] = Cmax in CD1 mouse brain at 10 mg/kg, sc after 6 hrs by LC-MS/MS analysis; assay type: ADME, organism-based; design: dose 10 mg/kg, route subcutaneous
[18] = Tmax in CD1 mouse brain at 3 mg/kg, sc by LC-MS/MS analysis; assay type: ADME, organism-based
[19] = Cmax in CD1 mouse liver at 3 mg/kg, sc after 6 hrs by LC-MS/MS analysis; assay type: ADME, organism-based; design: dose 3 mg/kg, route subcutaneous
[20] = Tmax in CD1 mouse liver at 3 mg/kg, po as single dose by LC-MS/MS analysis; assay type: ADME, organism-based
[21] = Cmax in CD1 mouse plasma at 10 mg/kg, sc after 0.083 to 6 hrs by LC-MS/MS analysis; assay type: ADME, organism-based; design: dose 10 mg/kg, route subcutaneous
[22] = Tmax in CD1 mouse brain at 10 mg/kg, po as single dose by LC-MS/MS analysis; assay type: ADME, organism-based
[23] = AUClast in CD1 mouse brain at 10 mg/kg, po as single dose after 6 hrs by LC-MS/MS analysis; assay type: ADME, organism-based; design: time < 6 hr, dose 10 mg/kg, route oral
[24] = AUClast in CD1 mouse liver at 3 mg/kg, po as single dose after 6 hrs by LC-MS/MS analysis; assay type: ADME, organism-based; design: dose 3 mg/kg, time < 6 hr, route oral
[25] = Cmax in CD1 mouse liver at 10 mg/kg, po as single dose after 6 hrs by LC-MS/MS analysis; assay type: ADME, organism-based; design: dose 10 mg/kg, route oral
[26] = biological target: Voltage-gated inwardly rectifying potassium channel KCNH2 (Homo sapiens, UniProt Q12809); assay: Inhibition of human ERG1 expressed in CHO cells by whole cell patch clamp electrophysiology method
[27] = AUClast in CD1 mouse liver at 10 mg/kg, sc after 6 hrs by LC-MS/MS analysis; assay type: ADME, organism-based; design: dose 10 mg/kg, time < 6 hr, route subcutaneous
[28] = Tmax in CD1 mouse liver at 3 mg/kg, sc by LC-MS/MS analysis; assay type: ADME, organism-based
[29] = Ratio of drug level in liver to plasma in CD1 mouse at 10 mg/kg, sc by LC-MS/MS analysis; assay type: ADME, organism-based
[30] = AUClast in CD1 mouse plasma at 10 mg/kg, po as single dose after 0.083 to 6 hrs by LC-MS/MS analysis; assay type: ADME, organism-based; design: time upper 6 hr, time lower 0.083 hr, dose 10 mg/kg, route oral
[31] = Ratio of drug level in brain to plasma in CD1 mouse at 3 mg/kg, sc by LC-MS/MS analysis; assay type: ADME, organism-based; settings: read-out: BPR
[32] = Cmax in CD1 mouse brain at 10 mg/kg, po as single dose after 6 hrs by LC-MS/MS analysis; assay type: ADME, organism-based; design: dose 10 mg/kg, route oral
[33] = Tmax in CD1 mouse plasma at 3 mg/kg, sc by LC-MS/MS analysis; assay type: ADME, organism-based
[34] = Cmax in CD1 mouse plasma at 10 mg/kg, po as single dose after 0.083 to 6 hrs by LC-MS/MS analysis; assay type: ADME, organism-based; design: dose 10 mg/kg, route oral
[35] = Intrinsic clearance in human liver microsomes at 1 uM by UPLC-MS analysis in presence of NADPH and UDPGA; assay type: ADME; settings: read-out: CLH
[36] = Ratio of drug level in liver to plasma in CD1 mouse at 3 mg/kg, sc by LC-MS/MS analysis; assay type: ADME, organism-based
[37] = Cmax in CD1 mouse plasma at 3 mg/kg, po as single dose after 0.083 to 6 hrs by LC-MS/MS analysis; assay type: ADME, organism-based; design: dose 3 mg/kg, route oral
[38] = Ratio of drug level in brain to plasma in CD1 mouse at 10 mg/kg, sc by LC-MS/MS analysis; assay type: ADME, organism-based; settings: read-out: BPR
[39] = Tmax in CD1 mouse liver at 10 mg/kg, sc by LC-MS/MS analysis; assay type: ADME, organism-based
[40] = Tmax in CD1 mouse plasma at 10 mg/kg, po as single dose by LC-MS/MS analysis; assay type: ADME, organism-based
[41] = AUClast in CD1 mouse plasma at 10 mg/kg, sc after 0.083 to 6 hrs by LC-MS/MS analysis; assay type: ADME, organism-based; design: time 0.083-6 hr, dose 10 mg/kg, route subcutaneous
Brain [42] = assay: Cmax in CD1 mouse brain at 3 mg/kg, po as single dose after 6 hrs by LC-MS/MS analysis; assay type: ADME, organism-based; design: dose 3 mg/kg, route oral; settings: in vivo, BLD = below limit of detection
D(2) dopamine receptor = D(2) dopamine receptor (Homo sapiens, UniProt P14416); assay: Displacement of [3H]NMSP from human dopamine D2S receptor expressed in CHO cell membrane incubated for 1 hr by scintillation counting method; assay type: cell membranes; summary of the method: as §1
[43] = Tmax in CD1 mouse plasma at 3 mg/kg, po as single dose by LC-MS/MS analysis; assay type: ADME, organism-based
[44] = Cmax in CD1 mouse plasma at 3 mg/kg, sc after 0.083 to 6 hrs by LC-MS/MS analysis; assay type: ADME, organism-based; design: dose 3 mg/kg, route subcutaneous
[45] = Intrinsic clearance in rat liver microsomes at 1 uM by UPLC-MS analysis in presence of NADPH and UDPGA; assay type: ADME; settings: read-out: CLH
Cytochrome P450 2D6 = Cytochrome P450 2D6 (Homo sapiens, UniProt P10635); assay: Inhibition of human recombinant CYP2D6 using AMMC as substrate incubated for 45 mins by fluorescence analysis in presence of NADPH; assay type: ADME
Cytochrome P450 3A4 = Cytochrome P450 3A4 (Homo sapiens, UniProt P08684); assay: Inhibition of human recombinant CYP3A4 using 7-benzyloxy-trifluoromethylcoumarin as substrate incubated for 30 mins by fluorescence analysis in presence of NADPH; assay type: ADME
[46] = Ratio of drug level in liver to plasma in CD1 mouse at 10 mg/kg, po as single dose by LC-MS/MS analysis; assay type: ADME, organism-based
[47] = Cmax in CD1 mouse liver at 3 mg/kg, po as single dose after 6 hrs by LC-MS/MS analysis; assay type: ADME, organism-based; design: dose 3 mg/kg, route oral
[48] = AUClast in CD1 mouse liver at 10 mg/kg, po as single dose after 6 hrs by LC-MS/MS analysis; assay type: ADME, organism-based; design: dose 10 mg/kg, time < 6 hr, route oral
[49] = Ratio of drug level in brain to plasma in CD1 mouse at 3 mg/kg, po as single dose by LC-MS/MS analysis; assay type: ADME, organism-based; settings: BLD = below limit of detection
[50] = Ratio of drug level in liver to plasma in CD1 mouse at 3 mg/kg, po as single dose by LC-MS/MS analysis; assay type: ADME, organism-based

Sequence of 5-hydroxytryptamine receptor 6 (P50406 whole entry): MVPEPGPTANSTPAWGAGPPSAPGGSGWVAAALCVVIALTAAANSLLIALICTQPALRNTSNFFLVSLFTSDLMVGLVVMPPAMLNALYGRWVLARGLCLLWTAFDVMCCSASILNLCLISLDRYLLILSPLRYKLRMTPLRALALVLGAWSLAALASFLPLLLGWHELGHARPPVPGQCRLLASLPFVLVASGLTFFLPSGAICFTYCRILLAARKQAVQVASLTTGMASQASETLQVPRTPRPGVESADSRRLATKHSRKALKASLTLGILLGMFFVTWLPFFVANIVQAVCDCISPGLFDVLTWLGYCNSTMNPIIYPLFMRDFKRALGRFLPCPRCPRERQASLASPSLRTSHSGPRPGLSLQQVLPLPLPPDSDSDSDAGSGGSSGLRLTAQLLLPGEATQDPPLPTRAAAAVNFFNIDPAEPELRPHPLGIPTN
Sequence of Cytochrome P450 3A4 (P08684 whole entry): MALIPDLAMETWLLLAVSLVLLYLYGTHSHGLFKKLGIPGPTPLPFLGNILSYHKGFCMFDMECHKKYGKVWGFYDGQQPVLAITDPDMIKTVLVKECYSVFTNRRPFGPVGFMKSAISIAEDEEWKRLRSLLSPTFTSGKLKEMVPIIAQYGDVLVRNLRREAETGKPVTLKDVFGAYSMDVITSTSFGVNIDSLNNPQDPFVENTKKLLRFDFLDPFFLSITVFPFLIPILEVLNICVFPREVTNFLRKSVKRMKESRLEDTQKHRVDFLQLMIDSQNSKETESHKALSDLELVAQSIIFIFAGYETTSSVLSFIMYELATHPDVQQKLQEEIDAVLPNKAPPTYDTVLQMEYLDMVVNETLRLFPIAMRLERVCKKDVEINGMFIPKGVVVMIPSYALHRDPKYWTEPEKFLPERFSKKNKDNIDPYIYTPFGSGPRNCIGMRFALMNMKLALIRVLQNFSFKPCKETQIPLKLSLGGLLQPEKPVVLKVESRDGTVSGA
Sequence of Cytochrome P450 2D6 (P10635 whole entry): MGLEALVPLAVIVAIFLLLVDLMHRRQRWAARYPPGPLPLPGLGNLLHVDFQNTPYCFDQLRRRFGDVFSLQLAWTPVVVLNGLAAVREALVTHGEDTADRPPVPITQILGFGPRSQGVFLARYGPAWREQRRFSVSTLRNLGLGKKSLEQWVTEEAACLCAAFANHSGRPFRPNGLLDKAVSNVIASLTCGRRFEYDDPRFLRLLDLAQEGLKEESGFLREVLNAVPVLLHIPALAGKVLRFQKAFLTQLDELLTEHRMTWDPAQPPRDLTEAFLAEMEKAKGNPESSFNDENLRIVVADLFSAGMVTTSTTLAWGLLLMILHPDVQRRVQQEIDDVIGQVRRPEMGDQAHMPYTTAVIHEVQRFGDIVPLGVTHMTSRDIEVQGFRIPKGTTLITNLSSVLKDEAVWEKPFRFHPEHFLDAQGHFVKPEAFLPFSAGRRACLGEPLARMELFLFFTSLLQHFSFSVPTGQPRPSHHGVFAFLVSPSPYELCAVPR
Sequence of D(2) dopamine receptor (P14416 whole entry): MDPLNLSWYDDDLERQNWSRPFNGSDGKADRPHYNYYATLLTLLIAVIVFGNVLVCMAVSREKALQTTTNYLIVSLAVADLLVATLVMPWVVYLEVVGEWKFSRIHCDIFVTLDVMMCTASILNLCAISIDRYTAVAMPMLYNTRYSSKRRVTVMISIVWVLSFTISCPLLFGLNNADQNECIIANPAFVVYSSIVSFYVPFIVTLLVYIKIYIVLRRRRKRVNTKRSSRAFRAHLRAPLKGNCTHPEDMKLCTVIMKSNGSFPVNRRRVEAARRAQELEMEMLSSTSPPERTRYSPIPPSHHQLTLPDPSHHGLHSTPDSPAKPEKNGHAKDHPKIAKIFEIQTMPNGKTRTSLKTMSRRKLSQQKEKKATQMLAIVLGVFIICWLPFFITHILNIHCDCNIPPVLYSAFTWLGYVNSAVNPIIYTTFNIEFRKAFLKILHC
Sequence of Voltage-gated inwardly rectifying potassium channel KCNH2 (Q12809 whole entry): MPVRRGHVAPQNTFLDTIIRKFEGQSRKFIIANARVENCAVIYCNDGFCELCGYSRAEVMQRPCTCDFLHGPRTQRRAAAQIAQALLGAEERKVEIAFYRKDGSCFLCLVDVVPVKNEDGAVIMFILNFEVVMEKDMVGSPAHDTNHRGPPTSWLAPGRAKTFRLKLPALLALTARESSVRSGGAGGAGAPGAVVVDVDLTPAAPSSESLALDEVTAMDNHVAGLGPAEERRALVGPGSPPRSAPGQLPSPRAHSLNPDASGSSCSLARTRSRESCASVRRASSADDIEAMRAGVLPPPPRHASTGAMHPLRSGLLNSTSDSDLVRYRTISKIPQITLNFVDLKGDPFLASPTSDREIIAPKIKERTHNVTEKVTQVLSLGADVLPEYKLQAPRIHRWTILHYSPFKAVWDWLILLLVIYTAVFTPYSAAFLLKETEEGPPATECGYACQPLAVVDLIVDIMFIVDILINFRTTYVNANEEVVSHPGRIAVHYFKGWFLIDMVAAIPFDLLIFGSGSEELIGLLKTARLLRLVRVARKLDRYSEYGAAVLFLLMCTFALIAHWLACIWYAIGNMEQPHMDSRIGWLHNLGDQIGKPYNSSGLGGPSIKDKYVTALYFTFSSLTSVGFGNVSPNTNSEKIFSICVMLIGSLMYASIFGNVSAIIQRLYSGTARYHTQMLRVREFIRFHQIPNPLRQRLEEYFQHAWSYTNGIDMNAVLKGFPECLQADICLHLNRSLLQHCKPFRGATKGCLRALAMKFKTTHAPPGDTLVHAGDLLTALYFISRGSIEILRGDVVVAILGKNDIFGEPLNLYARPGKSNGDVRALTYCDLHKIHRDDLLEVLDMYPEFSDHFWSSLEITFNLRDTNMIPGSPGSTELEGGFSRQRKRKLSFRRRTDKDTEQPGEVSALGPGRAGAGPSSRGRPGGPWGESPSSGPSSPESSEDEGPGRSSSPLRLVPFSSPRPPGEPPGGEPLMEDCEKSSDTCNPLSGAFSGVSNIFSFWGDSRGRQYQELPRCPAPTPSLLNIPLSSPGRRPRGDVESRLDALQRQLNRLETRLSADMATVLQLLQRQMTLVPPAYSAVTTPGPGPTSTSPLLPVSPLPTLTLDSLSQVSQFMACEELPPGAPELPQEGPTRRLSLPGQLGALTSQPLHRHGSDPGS

In the case of `CC(C)CS(=O)(=O)n1ccc2c(-c3ccc(C(F)(F)F)cc3)cc(N3CCN(C)CC3)nc21`, the Ki [1] is reported as 0.004 µM, the microsomal CLint at 1 µM [2] is reported as 63 µL/min/mg and the solubility kinetic at 1 h [3] is reported as 8 µg/mL (≈ 16.6 µM). For the same compound, the Tmax (Brain [4]) was “BLD”, the Papp at 4 h [5] was 53.7 ×10⁻⁶ cm/s and the AUC(0-t) [6] was 90 ng·h/mL. For the same compound, the Tmax [7] was 6 h, the AUC(0-t) [8] was 13 ng·h/mL and the Tmax [9] was 1 h. The AUC(0-t) at 6 h [10] was 79 ng·h/mL, the Cmax [11] was 16 ng/mL and the Cmax [12] was 142 ng/mL. For the same compound, the Tmax [13] was 0.5 h, the AUC(0-t) at 6 h [14] was 161 ng·h/mL and the Kp [15] was 1.4. For the same compound, the AUC(0-t) at 6 h [16] was 241 ng·h/mL, the Cmax [17] was 36 ng/mL and the Tmax [18] was 6 h. It also gave a Cmax [19] of 43 ng/mL, a Tmax [20] of 0.25 h and a Cmax [21] of 44 ng/mL. For the same compound, the Tmax [22] was 6 h, the AUC(0-t) at 6 h [23] was 134 ng·h/mL and the AUC(0-t) at 6 h [24] was 260 ng·h/mL. It also gave a Cmax [25] of 740 ng/mL, an IC50 [26] of 2.1 µM and an AUC(0-t) at 6 h [27] of 687 ng·h/mL. For the same compound, the Tmax [28] was 1 h, the Kp [29] was 3.3 and the AUC(0-t) [30] was 97 ng·h/mL. The Kp [31] was 0.9, the Cmax [32] was 26 ng/mL and the Tmax [33] was 1 h. It also gave a Cmax [34] of 17 ng/mL, a microsomal CLint at 1 µM [35] of 20 µL/min/mg and a Kp [36] of 2.7. It also gave a Cmax [37] of 3 ng/mL, a Kp [38] of 0.8 and a Tmax [39] of 1 h. For the same compound, the Tmax [40] was 6 h, the AUC(0-t) [41] was 208 ng·h/mL and the Cmax (Brain [42]) was “BLD”. The Ki (D(2) dopamine receptor) was 0.367 µM, the Tmax [43] was 1 h and the Cmax [44] was 18 ng/mL. It also gave a microsomal CLint at 1 µM [45] of 55 µL/min/mg, an IC50 (Cytochrome P450 2D6) of 3.3 µM and an IC50 (Cytochrome P450 3A4) of 1.1 µM. For the same compound, the Kp [46] was 30.7, the Cmax [47] was 110 ng/mL and the AUC(0-t) at 6 h [48] was 2970 ng·h/mL. The BPR [49] was “BLD” and the Kp [50] was 19.5.
